From ChEMBL document CHEMBL2046372, “Design and synthesis of pyrrolo[3,2-d]pyrimidine human epidermal growth factor receptor 2 (HER2)/epidermal growth factor receptor (EGFR) dual inhibitors: exploration of novel back-pocket binders” (J Med Chem, 2012)

What was measured:
[1] = target: Hepatocyte growth factor receptor (Homo sapiens, UniProt P08581); test: Inhibition of c-Met using ATP preincubated with compound for 5 mins measured after 10 mins
[2] = target: Platelet-derived growth factor receptor alpha (Homo sapiens, UniProt P16234); test: Inhibition of PDGFRalpha using ATP measured after 30 mins
[3] = target: CYP3A4 (Homo sapiens, UniProt P08684); test: Inhibition of CYP3A4 at 10 uM after 15 mins; type: ADME
[4] = target: Mitogen-activated protein kinase kinase kinase 5 (Homo sapiens, UniProt Q99683); test: Inhibition of N-terminus FLAG-tagged ASK1 expressed in baculovirus expression system using [gamma-33P]-ATP measured after 60 mins by scintillation counting
[5] = target: Glycogen synthase kinase-3 beta (Homo sapiens, UniProt P49841); test: Inhibition of N-terminus FLAG-tagged GSK3beta expressed in baculovirus expression system using [gamma-33P]-ATP measured after 30 mins by scintillation counting
[6] = target: Focal adhesion kinase 1 (Homo sapiens, UniProt Q05397); test: Inhibition of FAK using ATP measured after 60 mins
[7] = target: Vascular endothelial growth factor receptor 1 (Homo sapiens, UniProt P17948); test: Inhibition of VEGFR1 using ATP preincubated with compound for 5 mins measured after 5 mins
[8] = Antitumor activity against human 4-1ST cells overexpressing HER2 gene xenografted in nude mouse assessed as tumor growth regression at 50 mg/kg, po BID for 14 days relative to control; type: functional
Outline: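 Oral dosing at 50 mg/kg in mice bearing 4-1ST (HER2-overexpressing) tumor xenografts. Efficacy was expressed as tumor/control ratio (T/C). Significance versus control at day 14 was tested by one-tailed Shirley–Williams test.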

[9] = target: Mitogen-activated protein kinase 8 (Homo sapiens, UniProt P45983); test: Inhibition of N-terminus FLAG-tagged JNK1 expressed in baculovirus expression system using [gamma-33P]-ATP measured after 60 mins by scintillation counting
[10] = target: Serine/threonine-protein kinase PLK1 (Homo sapiens, UniProt P53350); test: Inhibition of N-terminus FLAG-tagged PLK1 expressed in baculovirus expression system using [gamma-33P]-ATP measured after 60 mins by scintillation counting
[11] = test system: BT-474; test: Growth inhibition of human BT474 cells overexpressing HER2 gene after 5 days; type: functional; settings: BT-474, 120 h
[12] = target: Dual specificity protein kinase TTK (Homo sapiens, UniProt P33981); test: Inhibition of N-terminus FLAG-tagged TTK expressed in baculovirus expression system using [gamma-33P]-ATP measured after 60 mins by scintillation counting
[13] = target: Tyrosine-protein kinase CSK (Homo sapiens, UniProt P41240); test: Inhibition of CSK using ATP preincubated with compound for 5 mins measured after 10 mins
[14] = target: Tyrosine-protein kinase ZAP-70 (Homo sapiens, UniProt P43403); test: Inhibition of ZAP70 using ATP measured after 10 mins
[15] = Metabolic stability in human liver microsomes at 1 umol/L after 20 mins by HPLC analysis; type: ADME, Microsome; settings: read-out: Stability
[16] = target: Protein kinase C theta type (Homo sapiens, UniProt Q04759); test: Inhibition of N-terminus FLAG-tagged PKCtheta expressed in baculovirus expression system using [gamma-33P]-ATP measured after 60 mins by scintillation counting
[17] = target: Tyrosine-protein kinase Lck (Homo sapiens, UniProt P06239); test: Inhibition of LCK using ATP preincubated with compound for 5 mins measured after 30 mins
[18] = Metabolic stability in mouse liver microsomes at 1 umol/L after 20 mins by HPLC analysis; type: ADME, Microsome; settings: read-out: Stability
[19] = target: Dual specificity mitogen-activated protein kinase kinase 1 (Homo sapiens, UniProt Q02750); test: Inhibition of N-terminus GST -fused MEK1 expressed using baculovirus infection system using [gamma-33P]ATP preincubated with compound for 5 mins measured after 30 mins by scintillation counting
[20] = target: T1, Tyrosine-protein kinase Lyn (Homo sapiens, UniProt P07948); test: Inhibition of Lyn B using ATP preincubated with compound for 5 mins measured after 10 mins
[21] = target: Mast/stem cell growth factor receptor Kit (Homo sapiens, UniProt P10721); test: Inhibition of c-kit using ATP measured after 20 mins
[22] = target: Cytoplasmic tyrosine-protein kinase BMX (Homo sapiens, UniProt P51813); test: Inhibition of BMX using ATP measured after 10 mins
[23] = target: Insulin-like growth factor 1 receptor (Homo sapiens, UniProt P08069); test: Inhibition of IGFR1 using ATP measured after 20 mins
[24] = target: Mitogen-activated protein kinase 3 (Homo sapiens, UniProt P27361); test: Inhibition of N-terminus FLAG-tagged Erk1 expressed in baculovirus expression system using [gamma-33P]-ATP measured after 60 mins by scintillation counting
[25] = target: Platelet-derived growth factor receptor beta (Homo sapiens, UniProt P09619); test: Inhibition of PDGFRbeta using ATP measured after 60 mins
[26] = target: Inhibitor of nuclear factor kappa-B kinase subunit beta (Homo sapiens, UniProt O14920); test: Inhibition of C-terminus FLAG-tagged IKKbeta expressed in baculovirus expression system using [gamma-33P]-ATP measured after 30 mins by scintillation counting
[27] = target: Angiopoietin-1 receptor (Homo sapiens, UniProt Q02763); test: Inhibition of TIE2 using ATP preincubated with compound for 5 mins measured after 10 mins
[28] = target: Receptor tyrosine-protein kinase erbB-4 (Homo sapiens, UniProt Q15303); test: Inhibition of N-terminus peptide-tagged human recombinant HER4 expressed using baculovirus infection system using [gamma-33P]-ATP preincubated with compound for 5 mins measured after 10 mins by scintillation counting
[29] = target: Fibroblast growth factor receptor 1 (Homo sapiens, UniProt P11362); test: Inhibition of FGFR1 using ATP preincubated with compound for 5 mins measured after 10 mins
[30] = target: Serine/threonine-protein kinase B-raf (Homo sapiens, UniProt P15056); test: Inhibition of N-terminus FLAG-tagged B-raf expressed in baculovirus expression system using [gamma-33P]-ATP measured after 60 mins by scintillation counting
[31] = target: Vascular endothelial growth factor receptor 2 (Homo sapiens, UniProt P35968); test: Inhibition of N-terminus FLAG-tagged VEGFR2 expressed using baculovirus infection system after 10 mins
[32] = target: Receptor tyrosine-protein kinase erbB-2 (Homo sapiens, UniProt P04626); test: Inhibition of N-terminus peptide-tagged human recombinant HER2 expressed using baculovirus infection system using [gamma-33P]-ATP preincubated with compound for 5 mins measured after 10 mins by scintillation counting
[33] = target: Dual specificity mitogen-activated protein kinase kinase 5 (Homo sapiens, UniProt Q13163); test: Inhibition of N-terminus FLAG-tagged MEK5 expressed in baculovirus expression system using [gamma-33P]-ATP measured after 30 mins by scintillation counting
[34] = target: Aurora kinase B (Homo sapiens, UniProt Q96GD4); test: Inhibition of N-terminal 6xHis tagged Aurora B kinase expressed using baculovirus expression system using [gamma-33P]ATP
[35] = target: Fibroblast growth factor receptor 3 (Homo sapiens, UniProt P22607); test: Inhibition of FGFR3 using ATP preincubated with compound for 5 mins measured after 10 mins
[36] = target: T1, Tyrosine-protein kinase Lyn; test: Inhibition of Lyn A using ATP preincubated with compound for 5 mins measured after 10 mins
[37] = target: Mitogen-activated protein kinase kinase kinase 1 (Homo sapiens, UniProt Q13233); test: Inhibition of C-terminus FLAG-tagged MEKK1 expressed in baculovirus expression system using [gamma-33P]-ATP measured after 60 mins by scintillation counting
[38] = target: Proto-oncogene tyrosine-protein kinase Src (Homo sapiens, UniProt P12931); test: Inhibition of Src using ATP preincubated with compound for 5 mins measured after 10 mins
[39] = target: Mitogen-activated protein kinase 14 (Homo sapiens, UniProt Q16539); test: Inhibition of N-terminus FLAG-tagged p38alpha expressed in baculovirus expression system using [gamma-33P]-ATP measured after 60 mins by scintillation counting
[40] = test system: CAL-27; test: Antitumor activity against human CAL27 cells overexpressing EGFR gene xenografted in nude mouse assessed as tumor growth regression at 100 mg/kg, po BID for 14 days relative to control; type: functional
Outline: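 CAL27 human head and neck cancer (EGFR-overexpressing) xenografts in mice were dosed orally at 100 mg/kg. Efficacy was expressed as tumor/control ratio (T/C) against vehicle control.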

T1 sequence (P07948 whole entry): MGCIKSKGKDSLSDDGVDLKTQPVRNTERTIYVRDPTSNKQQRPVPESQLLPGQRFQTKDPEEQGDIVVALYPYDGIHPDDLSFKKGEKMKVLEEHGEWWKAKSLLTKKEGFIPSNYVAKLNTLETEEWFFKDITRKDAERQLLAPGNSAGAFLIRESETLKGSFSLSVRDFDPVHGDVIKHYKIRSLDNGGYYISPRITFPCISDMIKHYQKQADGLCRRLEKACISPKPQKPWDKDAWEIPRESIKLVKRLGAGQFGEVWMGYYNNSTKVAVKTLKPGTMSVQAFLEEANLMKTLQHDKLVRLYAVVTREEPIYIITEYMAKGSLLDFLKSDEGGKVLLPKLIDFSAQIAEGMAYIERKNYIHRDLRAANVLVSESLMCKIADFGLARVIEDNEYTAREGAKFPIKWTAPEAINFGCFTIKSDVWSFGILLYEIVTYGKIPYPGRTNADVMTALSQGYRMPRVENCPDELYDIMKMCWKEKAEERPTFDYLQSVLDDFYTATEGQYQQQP
Chain of Vascular endothelial growth factor receptor 1 (P17948 whole entry): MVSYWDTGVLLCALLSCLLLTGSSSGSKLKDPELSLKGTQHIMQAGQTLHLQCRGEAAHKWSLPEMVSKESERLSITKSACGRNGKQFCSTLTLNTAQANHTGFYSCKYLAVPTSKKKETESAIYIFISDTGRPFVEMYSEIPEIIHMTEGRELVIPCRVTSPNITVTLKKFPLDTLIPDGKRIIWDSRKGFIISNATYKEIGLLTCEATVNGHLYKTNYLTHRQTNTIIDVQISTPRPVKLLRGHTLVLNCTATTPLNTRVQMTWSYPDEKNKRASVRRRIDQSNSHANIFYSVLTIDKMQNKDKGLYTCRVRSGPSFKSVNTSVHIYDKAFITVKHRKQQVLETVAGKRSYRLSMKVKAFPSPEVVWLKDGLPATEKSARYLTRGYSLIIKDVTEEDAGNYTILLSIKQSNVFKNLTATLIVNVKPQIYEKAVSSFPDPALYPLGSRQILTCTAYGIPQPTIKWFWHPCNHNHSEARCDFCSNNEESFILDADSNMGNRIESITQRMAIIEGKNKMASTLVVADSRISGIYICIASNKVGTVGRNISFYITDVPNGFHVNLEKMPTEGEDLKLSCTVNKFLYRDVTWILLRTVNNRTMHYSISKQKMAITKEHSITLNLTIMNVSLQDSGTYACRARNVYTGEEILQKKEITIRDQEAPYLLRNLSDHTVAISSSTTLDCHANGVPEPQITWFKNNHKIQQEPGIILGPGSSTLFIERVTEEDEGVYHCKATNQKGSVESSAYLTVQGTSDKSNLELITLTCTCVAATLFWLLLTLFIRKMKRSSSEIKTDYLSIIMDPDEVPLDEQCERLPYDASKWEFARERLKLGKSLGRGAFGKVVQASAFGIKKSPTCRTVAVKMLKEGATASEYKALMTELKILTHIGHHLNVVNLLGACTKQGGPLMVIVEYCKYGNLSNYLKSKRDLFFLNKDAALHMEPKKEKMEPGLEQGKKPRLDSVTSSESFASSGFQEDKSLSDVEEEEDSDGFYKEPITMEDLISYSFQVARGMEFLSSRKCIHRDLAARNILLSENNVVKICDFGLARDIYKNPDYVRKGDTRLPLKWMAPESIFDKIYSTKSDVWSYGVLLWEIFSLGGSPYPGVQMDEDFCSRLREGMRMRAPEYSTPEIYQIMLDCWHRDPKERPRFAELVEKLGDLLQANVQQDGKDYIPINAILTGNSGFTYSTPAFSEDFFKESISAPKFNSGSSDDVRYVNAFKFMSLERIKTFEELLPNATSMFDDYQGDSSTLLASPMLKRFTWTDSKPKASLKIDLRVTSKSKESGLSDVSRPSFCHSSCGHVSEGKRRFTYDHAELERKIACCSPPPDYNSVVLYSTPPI
Chain of Receptor tyrosine-protein kinase erbB-4 (Q15303 whole entry): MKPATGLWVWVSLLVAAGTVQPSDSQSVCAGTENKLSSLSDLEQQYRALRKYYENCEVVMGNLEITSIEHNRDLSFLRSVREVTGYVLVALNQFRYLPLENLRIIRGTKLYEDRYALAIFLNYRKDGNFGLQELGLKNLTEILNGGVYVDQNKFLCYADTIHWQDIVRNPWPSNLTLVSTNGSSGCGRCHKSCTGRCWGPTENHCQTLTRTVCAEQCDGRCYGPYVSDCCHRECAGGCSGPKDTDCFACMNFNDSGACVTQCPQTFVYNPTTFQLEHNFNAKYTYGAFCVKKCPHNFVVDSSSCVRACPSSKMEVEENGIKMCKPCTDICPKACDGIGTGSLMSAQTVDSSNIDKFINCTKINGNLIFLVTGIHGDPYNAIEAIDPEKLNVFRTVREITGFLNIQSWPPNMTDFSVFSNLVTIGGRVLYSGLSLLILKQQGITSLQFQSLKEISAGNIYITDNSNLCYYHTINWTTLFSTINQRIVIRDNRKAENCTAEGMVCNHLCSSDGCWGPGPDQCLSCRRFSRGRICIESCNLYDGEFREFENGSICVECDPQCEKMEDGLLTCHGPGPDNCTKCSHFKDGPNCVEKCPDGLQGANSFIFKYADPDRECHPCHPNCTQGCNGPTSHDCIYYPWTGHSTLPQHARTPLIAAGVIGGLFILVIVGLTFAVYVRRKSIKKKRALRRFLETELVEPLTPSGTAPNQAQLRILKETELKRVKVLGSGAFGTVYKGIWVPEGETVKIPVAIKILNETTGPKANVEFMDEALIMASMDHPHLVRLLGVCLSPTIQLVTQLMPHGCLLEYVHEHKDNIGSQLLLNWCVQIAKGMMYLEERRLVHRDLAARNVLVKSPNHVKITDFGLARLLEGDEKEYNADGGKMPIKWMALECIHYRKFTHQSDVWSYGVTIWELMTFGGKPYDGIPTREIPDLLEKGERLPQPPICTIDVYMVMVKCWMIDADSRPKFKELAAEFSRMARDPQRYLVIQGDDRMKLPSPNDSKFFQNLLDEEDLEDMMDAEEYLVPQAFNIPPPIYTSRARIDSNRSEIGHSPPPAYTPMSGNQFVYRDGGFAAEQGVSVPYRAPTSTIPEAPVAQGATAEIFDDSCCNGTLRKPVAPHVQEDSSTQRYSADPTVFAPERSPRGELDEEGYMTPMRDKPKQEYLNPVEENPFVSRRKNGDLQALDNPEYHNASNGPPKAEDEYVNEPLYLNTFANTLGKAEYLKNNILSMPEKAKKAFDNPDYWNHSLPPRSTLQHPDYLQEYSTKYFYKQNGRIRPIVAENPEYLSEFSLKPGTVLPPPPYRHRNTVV
Chain of Mitogen-activated protein kinase kinase kinase 5 (Q99683 whole entry): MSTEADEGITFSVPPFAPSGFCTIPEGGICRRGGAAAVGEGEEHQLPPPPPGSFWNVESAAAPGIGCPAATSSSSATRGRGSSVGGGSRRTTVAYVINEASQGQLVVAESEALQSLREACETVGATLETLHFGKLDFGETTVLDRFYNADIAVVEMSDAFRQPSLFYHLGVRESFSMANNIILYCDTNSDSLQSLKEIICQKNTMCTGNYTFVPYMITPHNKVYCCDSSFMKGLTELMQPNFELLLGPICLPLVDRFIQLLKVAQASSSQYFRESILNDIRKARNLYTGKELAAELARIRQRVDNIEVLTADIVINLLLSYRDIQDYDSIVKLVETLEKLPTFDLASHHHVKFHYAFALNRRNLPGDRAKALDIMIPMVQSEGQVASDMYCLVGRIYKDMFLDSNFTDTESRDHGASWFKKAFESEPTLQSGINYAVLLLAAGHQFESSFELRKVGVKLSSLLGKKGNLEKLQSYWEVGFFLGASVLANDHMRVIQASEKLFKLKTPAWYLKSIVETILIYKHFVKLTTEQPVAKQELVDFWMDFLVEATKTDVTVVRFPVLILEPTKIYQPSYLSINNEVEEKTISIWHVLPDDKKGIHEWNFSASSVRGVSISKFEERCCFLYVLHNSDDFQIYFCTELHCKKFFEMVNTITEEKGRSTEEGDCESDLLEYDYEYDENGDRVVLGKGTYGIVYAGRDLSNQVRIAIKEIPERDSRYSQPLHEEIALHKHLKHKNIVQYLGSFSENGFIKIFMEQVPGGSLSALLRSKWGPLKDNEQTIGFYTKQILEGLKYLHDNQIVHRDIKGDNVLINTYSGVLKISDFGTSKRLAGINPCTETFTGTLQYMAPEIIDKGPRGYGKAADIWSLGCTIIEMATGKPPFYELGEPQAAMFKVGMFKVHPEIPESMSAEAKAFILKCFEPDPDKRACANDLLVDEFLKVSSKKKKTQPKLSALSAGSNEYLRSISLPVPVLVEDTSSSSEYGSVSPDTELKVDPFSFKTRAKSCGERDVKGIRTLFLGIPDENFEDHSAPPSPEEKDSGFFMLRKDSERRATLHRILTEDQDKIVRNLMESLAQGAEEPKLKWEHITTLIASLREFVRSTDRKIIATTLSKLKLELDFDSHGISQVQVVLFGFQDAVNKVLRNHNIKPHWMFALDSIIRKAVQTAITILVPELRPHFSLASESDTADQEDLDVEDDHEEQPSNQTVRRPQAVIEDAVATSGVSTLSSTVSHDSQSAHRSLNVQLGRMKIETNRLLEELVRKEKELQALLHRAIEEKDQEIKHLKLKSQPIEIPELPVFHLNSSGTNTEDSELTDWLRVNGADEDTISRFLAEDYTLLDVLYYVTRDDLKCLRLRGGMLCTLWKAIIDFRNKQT
Chain of Glycogen synthase kinase-3 beta (P49841 whole entry): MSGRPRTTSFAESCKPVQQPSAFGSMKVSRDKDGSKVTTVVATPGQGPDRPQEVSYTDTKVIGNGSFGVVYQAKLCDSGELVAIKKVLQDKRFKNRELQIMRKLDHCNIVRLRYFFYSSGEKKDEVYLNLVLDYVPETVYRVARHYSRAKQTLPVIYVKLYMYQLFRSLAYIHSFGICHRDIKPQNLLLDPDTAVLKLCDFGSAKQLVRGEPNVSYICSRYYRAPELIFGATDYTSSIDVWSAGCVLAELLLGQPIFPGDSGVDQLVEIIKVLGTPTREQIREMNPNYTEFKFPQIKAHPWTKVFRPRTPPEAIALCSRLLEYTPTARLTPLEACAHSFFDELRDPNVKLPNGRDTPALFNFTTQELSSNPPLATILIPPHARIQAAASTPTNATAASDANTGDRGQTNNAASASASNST

Question: What does the source list for CC(C)(N)C(=O)NCCn1ccc2ncnc(Nc3ccc(Oc4cccc5sncc45)c(Cl)c3)c21?
Answer: IC50 [1]: 1.8 µM; IC50 [2]: > 10 µM; inhibition at 0.25 h, 10 µM [3]: 21.2%; IC50 [4]: > 10 µM; IC50 [5]: > 10 µM; IC50 [6]: > 10 µM; IC50 [7]: > 10 µM; T/C [8]: -23%; IC50 [9]: > 10 µM; IC50 [10]: > 10 µM; GI50 [11]: 0.002 µM; IC50 [12]: > 10 µM; IC50 [13]: 3.9 µM; IC50 [14]: > 10 µM; microsomal CLint at 1 µM [15]: 88 µL/min/mg; IC50 [16]: > 10 µM; IC50 [17]: 1.7 µM; microsomal CLint at 1 µM [18]: 77 µL/min/mg; IC50 [19]: 2.1 µM; IC50 [20]: 3 µM; IC50 [21]: > 10 µM; IC50 [22]: > 10 µM; IC50 [23]: > 10 µM; IC50 [24]: > 10 µM; IC50 [25]: > 10 µM; IC50 [26]: > 10 µM; IC50 [27]: 3.2 µM; IC50 [28]: 0.079 µM; IC50 [29]: > 10 µM; IC50 [30]: > 10 µM; IC50 [31]: > 10 µM; IC50 [32]: 0.00098 µM; IC50 [33]: > 10 µM; IC50 [34]: > 10 µM; IC50 [35]: > 10 µM; IC50 [36]: 7.1 µM; IC50 [37]: > 10 µM; IC50 [38]: 8.4 µM; IC50 [39]: > 10 µM; T/C [40]: -30%
